We go through 1 molecule from PubChem BioAssay AID602485 (The Scripps Research Institute Molecular Screening Center, 2012).

Active and inactive are the calls of the source.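 How the source made its calls: active means at least 50% ABHD10 inhibition in mouse heart after 25 mg/kg, and no other enzyme inhibited 50% at any dose; inactive means the rest.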

The target of assay [1] is Palmitoyl-protein thioesterase ABHD10, mitochondrial (Mus musculus) (UniProt Q6PE15). Briefly: ABHD10 inhibition in dosed mice, late-stage follow-up, in vivo study for PME-1 inhibitor project, gel-based competitive ABPP, fluorescence, mouse heart (AID 602485). Particulars: C57BL/6 mice i.p., heart proteome, FP-Rh gel ABPP, stronger effect = higher value. The procedure, abridged: (§1)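 System: C57BL/6 mouse heart soluble proteome. Reagent: FP-Rh activity-based probe, 1 µM final. Schedule: 6 h in vivo exposure, probe labelling 30 min at 25 °C. Technique: in-gel fluorescence after SDS-PAGE. Evaluation: percent inhibition from band integrated optical density versus vehicle. Control set: vehicle-dosed mice as high control, blank gel background as low.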

Assay in assay [2]: as above
Particulars: C57BL/6 mice i.p., heart proteome, FP-Rh gel ABPP; anti-targets at any tested dose. The procedure, abridged:
as §1

Palmitoyl-protein thioesterase ABHD10, mitochondrial (Mus musculus), sequence (Q6PE15 whole entry, looked up): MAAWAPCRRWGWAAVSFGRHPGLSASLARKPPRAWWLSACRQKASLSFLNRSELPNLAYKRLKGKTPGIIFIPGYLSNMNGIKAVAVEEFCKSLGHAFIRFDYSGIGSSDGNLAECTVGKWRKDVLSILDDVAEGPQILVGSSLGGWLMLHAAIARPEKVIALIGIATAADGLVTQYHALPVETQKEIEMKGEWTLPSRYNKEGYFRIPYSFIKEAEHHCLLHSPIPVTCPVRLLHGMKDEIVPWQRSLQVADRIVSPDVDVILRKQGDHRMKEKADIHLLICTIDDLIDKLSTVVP

The term inhibition denotes the percentage by which the read-out fell short of the control. In the case of `CC[C@@]1(c2ccc(C)cc2)C(=O)N(C(=O)OC(C)C)N1C(=O)OC(C)C`, the inhibition in assay [1] is 99%; in assay [1] (inhibition at 6 mg/kg), 10%; in assay [1] (inhibition at 13 mg/kg) it was 60%. For the same molecule, the outcome in assay [2] was inactive.
